Measurements collected from several papers.
Compare with care: the assays were run in different laboratories. Values after ≈ are worked out from the molar mass of the structure shown.
Organism: Staphylococcus aureus

[H]/N=C(/N)N[C@H]1[C@H](O)[C@@H](O)[C@H](O[C@@H]2O[C@@H](C)[C@](O)(C=O)[C@H]2O[C@@H]2O[C@@H](CO)[C@H](O)[C@@H](O)[C@@H]2NC)[C@@H](N/C(N)=N\[H])[C@@H]1O — inhibition zone (microbial growth, well diffusion; MTCC96; 1000 µg/mL, 18 h): 24 mm
CC1(C)S[C@@H]2[C@H](NC(=O)[C@H](N)c3ccccc3)C(=O)N2[C@H]1C(=O)O — MIC90 (microbial growth; MRSA; clinical isolate): > 128 mg/L
O=C(/C=C/C=C/c1ccccc1)c1ccccc1OCc1ccc(F)cc1 — inhibition zone (microbial growth, well diffusion; MTCC96; 1000 µg/mL, 18 h): 7 mm
CN1CCN(CCCN2c3ccccc3Sc3ccc(Cl)cc32)CC1 — MBC (microbial killing, broth dilution; ATCC43300; 18 h): 64 mg/L
O=C(/C=C/C=C/c1ccccc1)c1ccccc1OCc1cccc(Cl)c1 — inhibition zone (microbial growth, well diffusion; MTCC96; 1000 µg/mL, 18 h): 7 mm
CCCS(=O)(=O)Oc1cc(C=NNC(=O)CSc2nc3c(C)cccc3c(=O)n2-c2ccccc2)ccc1OC — inhibition zone (microbial growth, well diffusion; MRSA; 20 µg/mL): 2 mm
CN[C@H](CC(C)C)C(=O)N[C@H]1C(=O)N[C@@H](CC(N)=O)C(=O)N[C@H]2C(=O)N[C@H]3C(=O)N[C@H](C(=O)N[C@H](C(=O)O)c4cc(O)cc(O)c4-c4cc3ccc4O)[C@H](O)c3ccc(c(Cl)c3)Oc3cc2cc(c3O[C@@H]2O[C@H](CO)[C@@H](O)[C@H](O)[C@H]2O[C@H]2C[C@](C)(N)[C@H](O)[C@H](C)O2)Oc2ccc(cc2Cl)[C@H]1O — MIC90 (microbial growth; MRSA; clinical isolate): 2 mg/L (≈ 1.38 µM)
CCS(=O)(=O)Oc1ccc(C=NNC(=O)CSc2nc3c(C)cccc3c(=O)n2-c2ccccc2)cc1OC — inhibition zone (microbial growth, well diffusion; MRSA; 20 µg/mL): 3 mm
COc1ccc2cc3[n+](cc2c1OC)CCc1cc2c(cc1-3)OCO2 — MIC50 (microbial growth; 24 h): 72 µM
CNC(C)C1CCC(N)C(OC2C(N)CC(N)C(OC3OCC(C)(O)C(NC)C3O)C2O)O1 (stereo not shown) — MBC (microbial killing, broth dilution; ATCC25923; 24 h): 8000 µM
CCCS(=O)(=O)Oc1cc(C=NNC(=O)CSc2nc3ccc(Cl)cc3c(=O)n2-c2ccccc2)ccc1OC — inhibition zone (microbial growth, well diffusion; MRSA; 20 µg/mL): 2 mm
CC[C@H]1OC(=O)[C@H](C)[C@@H](O[C@H]2C[C@@](C)(OC)[C@@H](O)[C@H](C)O2)[C@H](C)[C@@H](O[C@@H]2O[C@H](C)C[C@H](N(C)C)[C@H]2O)[C@](C)(O)C[C@@H](C)/C(=N\OCOCCOC)[C@H](C)[C@@H](O)[C@]1(C)O — MIC90 (microbial growth; MRSA; clinical isolate): 64 mg/L (≈ 76.5 µM)
CCS(=O)(=O)Oc1ccc(C=NNC(=O)CSc2nc3ccc(Cl)cc3c(=O)n2-c2ccccc2)cc1 — inhibition zone (microbial growth, well diffusion; MRSA; 20 µg/mL): 2 mm
COc1cc2c(cc1OC)-c1cc3ccc(OC)c(OC)c3c[n+]1CC2 — MIC50 (microbial growth; 24 h): 205 µM
Cc1cccc2c(=O)n(-c3ccccc3)c(SCC(=O)NN=Cc3ccc(OS(C)(=O)=O)cc3)nc12 — inhibition zone (microbial growth, well diffusion; MRSA; 20 µg/mL): 2 mm
CC(=O)NC[C@H]1CN(c2ccc(N3CCOCC3)c(F)c2)C(=O)O1 — MIC90 (microbial growth; MRSA; clinical isolate): 2 mg/L (≈ 5.93 µM)
